Converted amounts (≈) assume the structure as drawn. The source made the active and inactive calls. The rule behind the calls is not given here.
Legend:
Pseudomonas aeruginosa [1] = assay: Antibacterial activity against Pseudomonas aeruginosa after 16 hrs by serial dilution method; assay type: functional
Outline: (§1)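 Broth tube serial dilution MIC. Test compounds were stocked at 1 mg/mL in DMF and twofold diluted in trypticase soya broth across six tubes. Each organism was grown 6 h at 37 °C, adjusted to […] (10⁸ cfu/mL) and diluted to 10⁵ cfu/mL; 1 mL was added per tube. Tubes were incubated 16 h at 37 °C. MIC was read as the concentration giving no visible growth. Inoculum and broth controls were included.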

Escherichia coli [2] = assay: Antibacterial activity against Escherichia coli after 16 hrs by serial dilution method; assay type: functional; outline: as §1
Bacillus subtilis [3] = assay: Antibacterial activity against Bacillus subtilis after 16 hrs by serial dilution method; assay type: functional; outline: as §1
Staphylococcus aureus [4] = assay: Antibacterial activity against Staphylococcus aureus at 1.6125 to 50 ug/ml after 16 hrs by serial dilution method; assay type: functional, organism-based; outline: as §1
Pseudomonas aeruginosa [5] = assay: Antibacterial activity against Pseudomonas aeruginosa at 1.6125 to 50 ug/ml after 16 hrs by serial dilution method; assay type: functional, organism-based; outline: as §1
Staphylococcus aureus [6] = assay: Antibacterial activity against Staphylococcus aureus after 16 hrs by serial dilution method; assay type: functional; outline: as §1
Bacillus subtilis [7] = assay: Antibacterial activity against Bacillus subtilis at 1.6125 to 50 ug/ml after 16 hrs by serial dilution method; assay type: functional, organism-based; outline: as §1
Escherichia coli [8] = assay: Antibacterial activity against Escherichia coli at 1.6125 to 50 ug/ml after 16 hrs by serial dilution method; assay type: functional, organism-based; outline: as §1

Structure (SMILES) | MIC (Pseudomonas aeruginosa [1]) | MIC (Escherichia coli [2]) | MIC (Bacillus subtilis [3]) | MIC (Staphylococcus aureus [6]) | Activity (Staphylococcus aureus [4]) | Activity (Pseudomonas aeruginosa [5]) | Activity (Bacillus subtilis [7]) | Activity (Escherichia coli [8])
Clc1ccc(-c2csc(N/N=C/c3c[nH]nc3-c3ccc(-c4ccccc4)cc3)n2)c(Cl)c1 |  |  |  |  | inactive | inactive | inactive | inactive
O=c1oc2ccc(Br)cc2cc1-c1csc(N/N=C/c2c[nH]nc2-c2cc(Cl)sc2Cl)n1 | 1.61 µg/mL (≈ 2.84 µM) | 1.61 µg/mL (≈ 2.84 µM) | 1.61 µg/mL (≈ 2.84 µM) | 1.61 µg/mL (≈ 2.84 µM) |  |  |  | 
O=c1oc2ccccc2cc1-c1csc(N/N=C/c2c[nH]nc2-c2ccc(-c3ccccc3)cc2)n1 |  |  |  |  | inactive | inactive | inactive | inactive
Clc1ccc(-c2csc(N/N=C/c3c[nH]nc3-c3cc(Cl)sc3Cl)n2)c(Cl)c1 | 1.61 µg/mL (≈ 3.3 µM) | 1.61 µg/mL (≈ 3.3 µM) | 1.61 µg/mL (≈ 3.3 µM) | 3.12 µg/mL (≈ 6.39 µM) |  |  |  | 
CO/N=C(\C(=O)N[C@@H]1C(=O)N2C(C(=O)O)=C(CSc3nc(=O)c(O)nn3C)CS[C@H]12)c1csc(N)n1 [CEFTRIAXONE] | 1.61 µg/mL (≈ 2.91 µM) | 1.61 µg/mL (≈ 2.91 µM) | 1.61 µg/mL (≈ 2.91 µM) | 3.12 µg/mL (≈ 5.63 µM) |  |  |  | 
O=c1oc2ccc(Br)cc2cc1-c1csc(N/N=C/c2c[nH]nc2-c2ccc(-c3ccccc3)cc2)n1 |  |  |  |  | inactive | inactive | inactive | inactive
CSc1ccc(-c2n[nH]cc2/C=N/Nc2nc(-c3cc4ccccc4oc3=O)cs2)cc1 |  |  |  |  | inactive | inactive | inactive | inactive
O=c1oc2ccccc2cc1-c1csc(N/N=C/c2c[nH]nc2-c2ccc(Cl)cc2Cl)n1 | 1.61 µg/mL (≈ 3.34 µM) | 1.61 µg/mL (≈ 3.34 µM) | 1.61 µg/mL (≈ 3.34 µM) | 3.12 µg/mL (≈ 6.48 µM) |  |  |  | 
CSc1ccc(-c2n[nH]cc2/C=N/Nc2nc(-c3cc4cc(Br)ccc4oc3=O)cs2)cc1 |  |  |  |  | inactive | inactive | inactive | inactive

Second part, led by results:

MIC (Pseudomonas aeruginosa [1]) | MIC (Escherichia coli [2]) | MIC (Bacillus subtilis [3]) | MIC (Staphylococcus aureus [6]) | Structure (SMILES) | Activity (Staphylococcus aureus [4]) | Activity (Pseudomonas aeruginosa [5]) | Activity (Bacillus subtilis [7]) | Activity (Escherichia coli [8])
50 µg/mL (≈ 109 µM) | 50 µg/mL (≈ 109 µM) | 50 µg/mL (≈ 109 µM) |  | CSc1ccc(-c2n[nH]cc2/C=N/Nc2nc(-c3ccc(Cl)cc3Cl)cs2)cc1 | inactive |  |  | 
 | 50 µg/mL (≈ 103 µM) |  | 3.12 µg/mL (≈ 6.47 µM) | Clc1ccc(-c2csc(N/N=C/c3c[nH]nc3-c3ccc(Cl)cc3Cl)n2)c(Cl)c1 |  | inactive | inactive | 
1.61 µg/mL (≈ 2.87 µM) | 1.61 µg/mL (≈ 2.87 µM) | 3.12 µg/mL (≈ 5.57 µM) | 3.12 µg/mL (≈ 5.57 µM) | O=c1oc2ccc(Br)cc2cc1-c1csc(N/N=C/c2c[nH]nc2-c2ccc(Cl)cc2Cl)n1 |  |  |  | 
1.61 µg/mL (≈ 3.3 µM) | 3.12 µg/mL (≈ 6.4 µM) | 1.61 µg/mL (≈ 3.3 µM) | 1.61 µg/mL (≈ 3.3 µM) | O=c1oc2ccccc2cc1-c1csc(N/N=C/c2c[nH]nc2-c2cc(Cl)sc2Cl)n1 |  |  |  | 
